STAT1 inh: STAT1 signaling inhibitors, primary screen, cell-based, HTS, luciferase reporter; AID 920, 2007; inhibition, % at 5.5 µM; 200,000 compounds, 0.35% hits; NIH 3T3 STAT1-luciferase reporter, IFN-gamma, luminescence;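 active means inhibition above a set limit, the mean inhibition across all tested compounds plus 3 SD, cut at about 34% in these data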;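 further: 0% = IFN-gamma with DMSO and 100% = IFN-gamma with 300 µM nifuroxazide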
STAT3 act: IL-6 driven STAT3 reporter potentiators, primary screen, U3A cells, luciferase, luminescence, MLSCN library. IL-6 STAT3-luciferase reporter; 100% = signal with IL-6 EC80 alone. activation (% of control), % at 5.6 µM. 190,000 compounds, 0.91% hits. AID 871, 2007;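 active means activation above the screen-wide mean of compound activation plus 3 SD, cut at about 130% in these data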;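 further: 0% = background luminescence of wells with medium and substrate only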
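Test system: human U3A cells carrying STAT3-luciferase construct; control set: IL-6-only wells as 100% reference; timing: compound pre-incubation 1 h before IL-6, then 6 h stimulation at 37 °C; also added: IL-6 stimulus at 33 ng/mL final; evaluation: % activation versus median of IL-6-stimulated wells; detection: reporter luminescence signal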
HSP90 refold inh: HSP90 inhibitors, primary screen, cell lysate, luminescence. Rabbit reticulocyte lysate, luciferase refolding luminescence, 3 h. inhibition, % at 5.6 µM. 290,000 compounds, 0.91% hits;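 active means inhibition above the screen-wide mean plus 3 SD, computed separately per campaign, cut at about 16% in these data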;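 further: 0% = DMSO wells and 100% = 60 µM geldanamycin wells; inhibitors lower the luminescence because luciferase stays unfolded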
STAT3 inh-1: IL-6 driven STAT3 reporter inhibitors, primary screen, U3A cells, luciferase, luminescence, MLSCN library | IL-6 STAT3-luciferase reporter; host cell line lacks STAT1 | AID 862, 2007 | inhibition, % at 5.5 µM | 190,000 compounds, 0.89% hits;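 active means inhibition above the mean inhibition across all screened compounds plus 3 SD, cut at about 44% in these data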;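 further: 0% = DMSO only wells and 100% = 100 µM nifuroxazide control wells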
TRAIL sens C8: viability loss with TRAIL in NB7+C8 cells, primary screen, TRAIL sensitizer project, cell-based, ATPlite luminescence. inhibition (viability loss, TRAIL sensitization), % at 10 µM. 360,000 compounds, 1% hits;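 active means compounds causing at least 50% loss of cell viability in the single-dose screen, relative to plate controls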
PPC-1+TRAIL kill: compounds killing PPC-1 cancer cells with TRAIL present, primary screen, TRAIL potentiator project, ATPLite luminescence, uHTS | cell killing (% activity), % at 4 µM or 5 µM | AID 1443, 2008 | PPC-1 cells + TRAIL, ATPLite viability luminescence | 220,000 compounds, 0.41% hits;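 active means cell killing above 50% in the first pass at 4 µM, then a duplicate retest at 5 µM averaging 50% or more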;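 further: plate controls were cells with TRAIL plus DMSO for no effect and medium-only wells lacking cells for full effect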
STAT3 inh-2: STAT3 reporter inhibitors, retest of hits, confirmation, U3A cells, luciferase, luminescence; shares compounds with STAT3 inh-1; IL-6 STAT3 luciferase reporter; cell line lacks STAT1; inhibition, % at 5.7 µM; 1,200 compounds, 45% hits; AID 1265, 2008;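 active means inhibition above the hit cutoff computed for the primary STAT3 screen, cut at about 44% in these data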;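 further: 0% = IL-6 plus DMSO and 100% = IL-6 plus nifuroxazide control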
NFkB inh 2: NF-kB reporter inhibitors in human cells, confirmation, counter-screen for STAT3 inhibitor project, cell-based, HEK293T, luciferase, TNF-alpha stimulus; TNF-alpha induced; 1,200 compounds, 36% hits; inhibition, % at 5.7 µM; shares compounds with STAT3 inh-1;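 active means inhibition above the mean of solvent-only control wells plus 3 SD, cutoff set per campaign, cut at about 13% in these data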;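 further: 0% = TNF-alpha with DMSO and 100% = TNF-alpha with MG high control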
STAT1 inh 2: STAT1 reporter inhibitors, IFN-gamma induced, confirmation, counter-screen for STAT3 inhibitor project, cell-based, NIH 3T3, luciferase luminescence; inhibition, % at 5.7 µM; NIH 3T3 STAT1-luciferase reporter; 1,200 compounds, 27% hits; shares compounds with STAT3 inh-1;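 active means inhibition above the mean plus 3 SD of solvent-only control wells, limit set per screening run, cut at about 16% in these data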;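 further: 0% = DMSO with IFN-gamma and 100% = nifuroxazide control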
Starred values were filed as active, the others as inactive; / = no result shown. In the library only some 2.3% were active in any assay of this set; here they are far more common.

SMILES	STAT1 inh	STAT3 act	HSP90 refold inh	STAT3 inh-1	TRAIL sens C8	PPC-1+TRAIL kill	STAT3 inh-2	NFkB inh 2	STAT1 inh 2
Cn1nnnc1Sc1ncnc2scc(-c3ccc(Br)cc3)c12	/	/	/	/	37.4	/	/	/	/
O=c1cc(CSc2nnc(-c3cccs3)n2Cc2ccccc2)nc2sc3ccccc3n12	23.1	53.2	6.4	60.0*	11.3	12.2	57.0*	12.0	22.7*
COc1c(C)cc(NC(=O)c2ccc3c(c2)NC(=O)CO3)cc1C	5.0	63.9	2.1	45.3*	-6.2	-6.9	29.9	-2.0	-0.1
Cc1csc(C(=O)O)c1-n1cccc1	0.1	92.7	3.8	11.8	-6.8	21.9	/	/	/
O=C(Nc1ccc(Cc2ccncc2)cc1)c1ccc(S(=O)(=O)N2CCCC2)cc1	21.3	44.2	2.2	68.0*	35.4	18.5	66.4*	14.8*	15.3
O=C(Nc1ccc(S(=O)(=O)N2CCOCC2)cc1)c1ccc(CN2CCc3ccccc3C2)cc1	30.5	36.1	-0.2	83.2*	/	32.0	87.7*	42.1*	33.1*
CCOC(=O)N1CCC(NC(=O)CC(NS(=O)(=O)c2ccc(C)cc2)c2ccco2)CC1 (stereo not given)	1.7	98.7	-3.1	7.8	-3.1	18.5	/	/	/
COc1ccc(C2SCC(=O)N2CCc2ccc(OC)c(OC)c2)cc1 (stereo not given)	28.0	64.1	6.4	45.3*	-0.6	/	43.4*	14.9*	16.4*
Cc1ccc(OC(=O)c2ccc3nc(C)sc3c2)cc1	24.0	52.4	2.8	56.9*	/	25.3	-11.8	-26.7	-49.4
CCOC(=O)CCCCC(=O)c1[nH]c(=O)[nH]c1CSc1nc(C)cc(C)n1	6.0	100.8	0.6	3.3	3.7	18.8	/	/	/
Brc1ccc(-c2cn3ccccc3n2)s1	-13.9	61.0	8.9	50.7*	49.8*	47.6	6.6	-39.5	-153.0
O=C(Nc1ccc(S(=O)(=O)N2CCCC2)cc1)c1ccc(CN2CCc3ccccc3C2)cc1	20.9	29.2	3.9	82.1*	23.0	0.1	84.8*	33.7*	2.1
CCOC(=O)C1CCN(C(=O)C(C)N(c2ccc(Oc3ccccc3)cc2)S(C)(=O)=O)CC1 (stereo not given)	23.8	60.6	0.1	48.7*	30.0	9.9	40.9	4.4	10.2
COc1ccc(N(C(C)C(=O)N2CCC(Cc3ccccc3)CC2)S(C)(=O)=O)cc1 (stereo not given)	26.3	58.4	1.7	50.0*	26.1	-1.2	45.8*	8.7	20.5*
Cc1cc2cc(OCC(=O)O)ccc2n1C	4.4	104.2	-0.5	-3.1	-6.2	-7.3	/	/	/
COc1ccc(-c2cc(C(F)(F)F)nc(S(C)(=O)=O)n2)cc1	30.2	96.3	7.4	1.5	-9.1	-33.2	/	/	/
Cc1ccc(NC(=O)C2(C)CCN2C(=O)c2ccccc2CCc2ccccc2)cc1C (stereo not given)	/	/	/	/	13.7	/	/	/	/
FC(F)(F)c1cnc(N2CCSCC2)c(Cl)c1	/	/	3.0	/	-16.4	4.0	/	/	/
CC(=NNc1nc2ccccc2s1)c1ncccn1	/	/	/	/	23.1	/	/	/	/
COc1ccccc1C/C(N)=N/OC(=O)COc1cccc2ccccc12	7.2	99.6	4.0	5.4	2.2	17.0	/	/	/
